19 sequences from the EternaBench riboswitch data can be followed below.

In data set [1] the test system is MS2 coat protein. Briefly: apparent Kd, MS2 coat protein; higher = weaker binding; RNA-MaP array; tryptophan 2.4 mM where present. A digest of the protocol: (§1)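 The titrant was SNAP-549-labelled MS2 coat protein, run from 0.7 or 1.5 nM in doubling steps to 3 µM. It was applied to designs transcribed by stalled E. coli RNA polymerase on Illumina sequencing-chip clusters, without ligand first and then with constant ligand, in 100 mM Tris-HCl pH 7.5, 80 mM KCl, 4 mM MgCl2, BSA, DTT, yeast tRNA and Tween-20. The apparent Kd is the median of filtered per-cluster binding-curve fits, with green signal normalised to red-channel RNA signal and control-cluster median Fmax.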

Data set [2] relates to MS2 coat protein. The data set can be described thus: apparent Kd, MS2 coat protein; higher = weaker binding; RNA-MaP array; theophylline 2 mM where present. In outline:
as §1

Where [3] appears, read: designed as: ON switch for tryptophan, no ligand.
Setting [4] is: ligand present: tryptophan, designed as: ON switch for tryptophan.
[5] abbreviates: designed as: OFF switch for tryptophan, no ligand.
[6] abbreviates: ligand present: tryptophan, designed as: OFF switch for tryptophan.
Where [7] appears, read: designed as: OFF switch for theophylline, no ligand.
Where [8] appears, read: ligand present: theophylline, designed as: OFF switch for theophylline.

As usually defined, the apparent Kd is a dissociation constant that holds for the conditions of the assay.

Regarding “UGGUACUAGGCGGCCGCCACUGGGUGAUACAUGAGGAUCACCCAUGUUUAAUGCCGAGAGGCAACUAGGACCGGGCCUAGUACAU”, the “apparent Kd” value in the data set on MS2 coat protein [1] (setting [3]) was 150 nM; with MS2 coat protein [1] (setting [4]), 689 nM.
Take “AACAACUAGUCGGCCGCCACUCAUAAUACAUGAGGAUCACCCAUGUAUACUUGGUUUUUAUAUUUGAGGACCGGGACAGUUGCAU”: the figures for the “apparent Kd” value in the data set on MS2 coat protein [1] (setting [5]) and in the data set on MS2 coat protein [1] (setting [6]) were 11.6 nM and 10.5 nM, respectively.
With “GGUUACUCUACGGCCGCCACUGAUUAAUUAUAAACCUGUACAUAAACAUGAGGAUCACCCAUGUACAGGACCGGGUAGUGUAACC”, the entries for the “apparent Kd” value in the data set on MS2 coat protein [1] (setting [3]) and with MS2 coat protein [1] (setting [4]) were 37.8 nM and 26.8 nM, respectively.
For the sequence “UUAUAAGUACCGGUCCUCAGAUCCUCAUGACGAGGACCGGUACGGCCGCCACUCGAAACAUGAGGAUCACCCAUGUAAUAACAUC”, the “apparent Kd” value in the data set on MS2 coat protein [1] (setting [5]) turned out to be 19.6 nM; in the data set on MS2 coat protein [1] (setting [6]) it was 20.7 nM.
Consider “UUUGGCGGCGAUCUGGGUUUACCAGAUCGGCGAGGACCGGUACGGCCGCCACUCGUGUUUCUUUGACAUGAGGAUCACCCAUGUA”, for which the entries for the “apparent Kd” value with MS2 coat protein [1] (setting [3]) and in the data set with MS2 coat protein [1] (setting [4]) were 62.5 nM and 39.1 nM, respectively.
For “CGCCACUCGAGUGAUCCUCACGAGUGGCUACGAGGACCGGUACGGCCGCCACUCGAAUUAACAUGAGGAUCACCCAUGUACUCCA”, in that order: 93.6 nM and 19.1 nM.
“CAGGCUAGGACGGCCGCCACUGUGGCUACGGUACAUGAGGAUCACCCAUGUUUGUGGUUGAUCUACAGGACCGGGUCCUGACACG”: the “apparent Kd” value was 132 nM in the data set on MS2 coat protein [1] (setting [3]) and 483 nM in the data set on MS2 coat protein [1] (setting [4]).
“ACACAAUACAUGAGGAUCACCCAUGUAAAACGAGGACCGGUACGGCCGCCACUCGAAUACUGUAAUCCUCGGAAUAUUAAGUGAA”: the “apparent Kd” value with MS2 coat protein [1] (setting [5]) is 41 nM; with MS2 coat protein [1] (setting [6]), 35.3 nM.
Turning to “AAAUAAACCUCGGCCGCCACUCGCCAUGAGGAUCACCCAUGUAACAUGAGGAUCACCCAUGUACAGAGGACCGGGAGGUCCUAGU”, the “apparent Kd” value with MS2 coat protein [1] (setting [3]) was found to be 73 nM; in the data set on MS2 coat protein [1] (setting [4]) it was 100 nM.
Consider “GUUAUAUACUCGGCCGCCACUGAGAGAGUCAUGUAAACAUGAGGAUCACCCAUGUAAUAUAUAUACAGGACCGGGAGUAUAGUAA”, for which the results for the “apparent Kd” value in the data set on MS2 coat protein [1] (setting [5]) and with MS2 coat protein [1] (setting [6]) were 14.5 nM and 13 nM, respectively.
With “UGUCAGCGAAAGUUGACAUGUCUUACCGGUCGAGGACCGGUACGGCCGCCACUCGAUCUCUCGCACAUGAGGAUCACCCAUGUUG”, the “apparent Kd” value in the data set with MS2 coat protein [1] (setting [3]) turned out to be 21.4 nM; in the data set on MS2 coat protein [1] (setting [4]) it was 15.1 nM.
“UGGUCACUAGGAGAUACCAGCCGACAUGAGGAUCACCCAUGUAACCGGCGUCCUCCCUUAGGCCCUUGGCAGCUCGUAGUUGCUC”: the “apparent Kd” value with MS2 coat protein [2] (setting [7]) came to 12.2 nM; with MS2 coat protein [2] (setting [8]) it was 156 nM.
For “AGCCCUGUACUAGAUACCAGCUACAUGAGGAUCACCCAUGUGCGUCAAGACUGACUGUGUAGCCCUUGGCAGCUGCUCGCAUGUA”, in that order: 22.1 nM and 32.2 nM.
With “CUCGGGUUAUCAGAUACCAGACUAAAAUUUACAUGAGGAUCACCCAUGUAAUGGGUGAUAGUCCCUUGGCAGCUGUUAUGUUUAA”, the figures for the “apparent Kd” value with MS2 coat protein [2] (setting [7]) and in the data set on MS2 coat protein [2] (setting [8]) were 62.3 nM and 119 nM, respectively.
For “UUAUUUAUAAAUGAUACCAGCCGAUUGGCCGCAAAUCCUAACAUGAGGAUCACCCAUGUCGGCCCUUGGCAGCAUUUAUGGGUUU”, in that order: 76.7 nM and 722 nM.
As for “AAAAUAAAUAAAACGCGUAACAUGAAGGAUACCAGCCAGAAAACUGGCCCUUGGCAGCCUCUACAUGAGGAUCACCCAUGUCGCG”, the “apparent Kd” value stood at 331 nM in the data set with MS2 coat protein [2] (designed as: ON switch for theophylline, no ligand) and 29.6 nM in the data set on MS2 coat protein [2] (ligand present: theophylline, designed as: ON switch for theophylline).
For “AGGAACAUGAGGAUCACCCAUGUAAGCGAUACCAGUGAUAUGUUGCGCCCUUGGCAGCGCAAGUGUGUGUGAAAGAUGUAAGAUU”, the “apparent Kd” value in the data set with MS2 coat protein [2] (setting [7]) came to 16.5 nM; in the data set on MS2 coat protein [2] (setting [8]), 33.4 nM.
For “AGACAUGAGGAUCACCCAUGUAGUACGGAUACCAGAUCCAGAUGCGUCCCUUGGCAGCUGUAGUACAGCGUUACGUCGCUCAUAG”, in that order: 25.2 nM and 61 nM.
Consider “UAUAUAUAUAUUGAUACCAGCAGAGAAAACGUUUAUCCUAACAUGAGGAUCACCCAUGUAUGCCCUUGGCAGCGAUAUAUAUAUA”, for which the “apparent Kd” value in the data set with MS2 coat protein [2] (setting [7]) amounted to 24.5 nM; with MS2 coat protein [2] (setting [8]), 32.5 nM.
